This is an account of results in ChEMBL document CHEMBL1145112, “Pyrazolo[4,3-e]-1,2,4-triazolo[1,5-c]pyrimidine derivatives as adenosine receptor antagonists. Influence of the N5 substituent on the affinity at the human A 3 and A 2B adenosine receptor subtypes: a molecular modeling investigation” (J Med Chem, 2003).

Experiment [1] concerns the target Adenosine receptors; A1 & A2b (Homo sapiens) (UniProt P30542+P29275). The experiment is described as follows: Relative inhibitory activity against adenosine A1 and A2B receptors. It is filed as protein assay.
For experiment [2], the target named is Adenosine receptors; A2b & A3 (Homo sapiens) (UniProt P29275+P0DMS8). The experiment is described as follows: Relative inhibitory activity against adenosine A3 receptors and A2B receptors. It counts as protein assay.
Experiment [3] deals with T1, Adenosine receptor A2b (Homo sapiens, UniProt P29275).
T1 sequence (P29275 whole entry): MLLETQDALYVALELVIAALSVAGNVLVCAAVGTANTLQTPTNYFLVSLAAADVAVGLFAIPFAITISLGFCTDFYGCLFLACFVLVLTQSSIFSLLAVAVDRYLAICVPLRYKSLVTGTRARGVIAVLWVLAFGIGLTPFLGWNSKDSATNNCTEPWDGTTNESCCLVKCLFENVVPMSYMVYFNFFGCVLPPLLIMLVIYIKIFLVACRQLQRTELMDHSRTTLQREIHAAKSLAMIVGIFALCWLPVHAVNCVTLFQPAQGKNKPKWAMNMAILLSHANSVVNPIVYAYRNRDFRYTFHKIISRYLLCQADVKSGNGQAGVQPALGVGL
As to the kind of experiment: Displacement of [3H]DPCPX from human adenosine A2B receptor expressed in HEK293 cells. It counts as cell-based. In outline:
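Competition run 60 min at 25 °C in 50 mM Tris-HCl, 10 mM MgCl2, 1 mM EDTA, 0.1 mM […], pH 7.4, with 2 IU/mL adenosine deaminase. Assays held 40 nM [3H]-DPCPX, membranes (20 μg protein/assay) and at least six to eight compound concentrations. Nonspecific binding was set with 100 μM NECA. Filtered on GF/B and counted. n = 3–6, mean ± SEM.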
On the technique in general: In a radioligand displacement assay an active substance lowers the binding of a labelled ligand.

Another experiment concerns the target T2, Adenosine receptor A1 (Homo sapiens, UniProt P30542).
T2 sequence (P30542 whole entry): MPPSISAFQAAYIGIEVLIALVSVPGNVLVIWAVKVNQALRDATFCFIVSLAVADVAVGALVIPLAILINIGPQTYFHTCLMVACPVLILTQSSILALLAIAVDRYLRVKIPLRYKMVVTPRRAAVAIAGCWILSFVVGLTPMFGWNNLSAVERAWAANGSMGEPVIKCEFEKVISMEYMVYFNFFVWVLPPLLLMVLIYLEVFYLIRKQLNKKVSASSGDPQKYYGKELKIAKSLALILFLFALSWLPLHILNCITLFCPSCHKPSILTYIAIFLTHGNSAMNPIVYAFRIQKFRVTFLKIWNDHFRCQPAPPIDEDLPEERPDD
The experiment is described as follows: Displacement of [3H]DPCPX from human Adenosine A1 receptor expressed in CHO cells. It is filed as cell-based. In outline: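 Membranes from the transfected cells in 50 mM Tris-HCl, pH 7.4, incubated 120 min at 25 °C with 1 nM [3H]-DPCPX (50 μg protein/assay) and at least six to eight test concentrations. Nonspecific binding was set with 10 μM CHA. Bound and free ligand were separated by GF/B filtration, then scintillation counted. n = 3–6, mean ± SEM.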

The target in experiment [4] is T1, Adenosine receptor A2b. The experiment is described as follows: Inhibitory activity against NECA stimulated cAMP accumulation in CHO cells expressing human adenosine A2B receptor. It counts as functional, cell-based. An outline of the steps:
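Transfected CHO cells (1 × 10^6/assay) in pH 7.4 saline/HEPES/glucose medium with 2 IU/mL adenosine deaminase and Ro 20-1724 (phosphodiesterase inhibitor), preincubated 10 min at 37 °C. Antagonism of 100 nM NECA-stimulated cAMP was measured. Reaction stopped with cold 6% TCA, then ether extraction. cAMP was quantified by competitive binding with [3H]-cAMP and beef adrenal binding protein (150 min, 4 °C), with charcoal separation and scintillation counting.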
For orientation: Cyclic AMP is a second messenger, typically raised through Gs and lowered through Gi signalling.

Another experiment has as its target T3, Adenosine receptor A3 (Homo sapiens, UniProt P0DMS8).
T3 sequence (P0DMS8 whole entry): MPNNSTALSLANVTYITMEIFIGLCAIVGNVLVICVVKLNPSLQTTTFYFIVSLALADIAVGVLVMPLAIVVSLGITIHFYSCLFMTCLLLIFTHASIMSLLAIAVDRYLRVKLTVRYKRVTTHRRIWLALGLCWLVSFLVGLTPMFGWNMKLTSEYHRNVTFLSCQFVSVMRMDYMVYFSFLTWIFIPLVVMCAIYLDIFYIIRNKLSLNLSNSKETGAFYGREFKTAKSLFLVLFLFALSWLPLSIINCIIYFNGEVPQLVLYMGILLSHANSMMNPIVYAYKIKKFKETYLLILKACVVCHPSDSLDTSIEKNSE
As to the kind of experiment: Displacement of [3H]MRE3008-F20 from human A3 receptors expressed in HEK293 cells. It counts as cell-based. In outline: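 Duplicate competition tubes: 1 nM [3H]-MRE3008-F20 in 50 mM Tris-HCl, 10 mM MgCl2, pH 7.4, membranes (50 μg protein/assay) and at least six to eight ligand concentrations, incubated 120 min at 4 °C. Nonspecific binding was set with 1 μM unlabeled MRE3008-F20. Bound radioactivity was collected on GF/B filters and counted.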

The target in another experiment is Adenosine receptor A2a (Homo sapiens, UniProt P29274). As to the kind of experiment: Displacement of [3H]ZM-241385 from human adenosine A2A receptors expressed in HEK293 cells. It is filed as cell-based.
Chain of Adenosine receptor A2a (P29274 whole entry): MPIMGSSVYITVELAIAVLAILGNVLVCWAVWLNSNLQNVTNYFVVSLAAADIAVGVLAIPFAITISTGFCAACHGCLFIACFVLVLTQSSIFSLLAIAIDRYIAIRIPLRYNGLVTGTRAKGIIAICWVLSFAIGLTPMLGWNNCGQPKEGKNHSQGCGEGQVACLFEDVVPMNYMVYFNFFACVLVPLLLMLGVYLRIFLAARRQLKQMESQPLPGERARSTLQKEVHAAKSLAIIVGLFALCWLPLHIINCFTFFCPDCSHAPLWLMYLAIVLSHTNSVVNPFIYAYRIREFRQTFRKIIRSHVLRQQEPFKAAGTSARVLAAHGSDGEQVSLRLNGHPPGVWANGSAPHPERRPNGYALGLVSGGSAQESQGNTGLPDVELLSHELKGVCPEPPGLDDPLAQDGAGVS

As a reminder, the Ki is a measure of affinity in units of concentration, obtained from inhibition or displacement. Read a low Ki as higher affinity. As a reminder, the IC50 is the concentration needed to halve the response being measured. Higher therefore signals lower potency.

For the compound `Nc1nc2nn(CCc3ccccc3)cc2c2nc(-c3ccco3)nn12`, the Ratio in experiment [1] worked out at 0.2.

For `O=C(COc1ccccc1)Nc1nc2nn(CCCc3ccccc3)cc2c2nc(-c3ccco3)nn12`, the results for the Ratio in experiment [2] and in experiment [1] were 1.6 and 2, respectively. The Ki on Adenosine receptor A2b [3] was 25 nM; on Adenosine receptor A1 it was 50 nM; at Adenosine receptor A3, 40 nM; at Adenosine receptor A2a, 45 nM. The compound also registered an IC50 at Adenosine receptor A2b [4] of 140 nM.

For `Cn1cc2c(nc(NC(=O)Cc3ccccc3)n3nc(-c4ccco4)nc23)n1`, the Ratio in experiment [2] amounted to 0.05; in experiment [1], 4.2.

For `CC(C)CCn1cc2c(nc(NC(=O)Cc3cccc4ccccc34)n3nc(-c4ccco4)nc23)n1`, the Ratio in experiment [2] came to 7.7; in experiment [1], 5.07. Moreover, the Ki was 28 nM at Adenosine receptor A2b [3], 142 nM at Adenosine receptor A1, 215 nM on Adenosine receptor A3 and 42 nM on Adenosine receptor A2a. Also, on Adenosine receptor A2b [4], the IC50 is 170 nM.

With `O=C(Cc1cccc2ccccc12)Nc1nc2nn(CCc3ccccc3)cc2c2nc(-c3ccco3)nn12`, the Ratio in experiment [2] was 4; in experiment [1], 3. Also, the Ki at Adenosine receptor A2b [3] came out at 30 nM; at Adenosine receptor A1 it was 90 nM; at Adenosine receptor A3, 120 nM; on Adenosine receptor A2a, 55 nM. Further, on Adenosine receptor A2b [4], the IC50 turned out to be 180 nM.

For `O=C(COc1ccccc1)Nc1nc2nn(CCc3ccccc3)cc2c2nc(-c3ccco3)nn12`, the results for the Ratio in experiment [2] and in experiment [1] were 13.6 and 0.9, respectively. Further, the Ki on Adenosine receptor A2b [3] worked out at 22 nM; at Adenosine receptor A1, 20 nM; at Adenosine receptor A3, 300 nM; on Adenosine receptor A2a it was 40 nM. This compound had an IC50 on Adenosine receptor A2b [4] of 130 nM.

Take `O=C(Cc1ccccc1)Nc1nc2nn(CCc3ccccc3)cc2c2nc(-c3ccco3)nn12`: the Ratio was determined as 1.3 in experiment [2] and 3.4 in experiment [1]. Also, the Ki was 35 nM on Adenosine receptor A2b [3], 120 nM at Adenosine receptor A1, 45 nM on Adenosine receptor A3 and 60 nM on Adenosine receptor A2a. In addition, the IC50 on Adenosine receptor A2b [4] was determined as 210 nM.

As for `O=C(Cc1cccc2ccccc12)Nc1nc2nn(CCCc3ccccc3)cc2c2nc(-c3ccco3)nn12`, the Ratio in experiment [2] worked out at 15; in experiment [1] it was 55. The Ki at Adenosine receptor A2b [3] was 20 nM; on Adenosine receptor A1, 1100 nM; at Adenosine receptor A3, 300 nM; at Adenosine receptor A2a it was 800 nM. The compound also displayed an IC50 at Adenosine receptor A2b [4] of 110 nM.

As to `CC(C)CCn1cc2c(nc(NC(=O)COc3ccccc3)n3nc(-c4ccco4)nc23)n1`, the Ratio in experiment [2] was found to be 2; in experiment [1], 2.2. For the same compound, the Ki at Adenosine receptor A2b [3] came to 25 nM; at Adenosine receptor A1, 55 nM; on Adenosine receptor A3 it was 50 nM; on Adenosine receptor A2a, 38 nM. In addition, the midpoint of inhibition on Adenosine receptor A2b [4], the IC50, lay at 150 nM.

`CC(C)CCn1cc2c(nc(NC(=O)Cc3ccccc3)n3nc(-c4ccco4)nc23)n1`: the Ratio in experiment [2] stood at 2.6; in experiment [1], 6.4. For the same compound, the results for the Ki on Adenosine receptor A2b [3], at Adenosine receptor A1 and at Adenosine receptor A2a were 31 nM, 200 nM and 57 nM, respectively. It took 190 nM to reach half-maximal inhibition at Adenosine receptor A2b [4] (IC50).

On to `Cn1cc2c(nc(NC(=O)Nc3ccccc3)n3nc(-c4ccco4)nc23)n1`, for which the Ratio in experiment [2] is 0.0007; in experiment [1] it was 2.67.

Consider `O=C(Cc1ccccc1)Nc1nc2nn(CCCc3ccccc3)cc2c2nc(-c3ccco3)nn12`, for which the results for the Ratio in experiment [2] and in experiment [1] were 3 and 1.9, respectively. Further, the values for the Ki on Adenosine receptor A2b [3], at Adenosine receptor A1 and on Adenosine receptor A2a were 40 nM, 75 nM and 60 nM, respectively. In addition, the IC50 against Adenosine receptor A2b [4] was 250 nM.
